Reference: ChEMBL document CHEMBL1143619, “Synthesis and biological evaluation of aminopolyamines” (J Med Chem, 2005)

How the values were obtained:
L1210 [1] = experiment: Effect on spermidine (SPD) levels after 48 hr treatment at 150 uM in L1210 cells; format: functional, Mus musculus
L1210 [2] = experiment: Cellular concentration expressed in L1210 cells; format: functional, Mus musculus
L1210 [3] = experiment: Effect on Putrescine (PUT) levels after 48 hr treatment at 150 uM in L1210 cells; format: functional, Mus musculus
L1210 [4] = experiment: Effect on spermine (SPM) levels after 48 h treatment at 150 uM in L1210 cells; format: functional, Mus musculus
[5] = Effect on S-Adenosyl-methionine decarboxylase (AdoMetDC) activity in L1210 cells at 1 uM for 6 hr
L1210 [6] = experiment: Effect on spermidine (SPD) levels after 48 hr treatment at 50 uM in L1210 cells; format: functional, Mus musculus
[7] = target: T1, Ornithine decarboxylase (Mus musculus) (UniProt P00860); experiment: Effect on Ornithine Decarboxylase (ODC) activity in L1210 cells at 1 uM for 4 hr; format: functional, cell-based
T1 sequence (whole entry): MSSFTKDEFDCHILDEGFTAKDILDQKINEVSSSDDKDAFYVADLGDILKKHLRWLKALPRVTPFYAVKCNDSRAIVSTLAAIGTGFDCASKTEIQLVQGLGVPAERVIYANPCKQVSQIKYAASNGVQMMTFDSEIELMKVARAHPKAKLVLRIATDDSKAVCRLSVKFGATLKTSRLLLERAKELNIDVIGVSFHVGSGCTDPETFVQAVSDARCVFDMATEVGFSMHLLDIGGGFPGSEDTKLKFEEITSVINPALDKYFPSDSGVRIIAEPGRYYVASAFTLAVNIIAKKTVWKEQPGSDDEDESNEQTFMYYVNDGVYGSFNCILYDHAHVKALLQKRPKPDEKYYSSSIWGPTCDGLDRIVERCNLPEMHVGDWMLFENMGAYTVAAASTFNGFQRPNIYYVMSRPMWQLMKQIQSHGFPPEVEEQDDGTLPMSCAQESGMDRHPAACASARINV

L1210 [8] = experiment: Inhibitory activity against L1210 cell growth for 48 hr; format: functional, cell-based; details: Mus musculus, L1210, 48 h
How it was run: (§1)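 Murine leukemia L1210 cells grown with nine extracellular drug concentrations (0, 0.03, 0.1, 0.3, 1.0, 3, 10, 30, 100 µM); IC50 estimated from growth curves at 48 or 96 h; mean of at least two experiments.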

L1210 [9] = experiment: Effect on spermine (SPM) levels after 48 hr treatment at 50 uM in L1210 cells; format: functional, Mus musculus
L1210 [10] = experiment: Ability to inhibit [3H]SPD transport by L1210 cells; format: functional, cell-based, Mus musculus
How it was run: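 Ki from analogue inhibition of [3H]spermidine transport into murine leukemia L1210 cells, analysed as substrate-competitive inhibition; mean of at least two or three experiments.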

L1210 [11] = experiment: Inhibitory activity against L1210 cell growth for 96h; format: functional, cell-based; details: Mus musculus, L1210, 96 h; how it was run: as §1
L1210 [12] = experiment: Effect on Putrescine (PUT) levels after 48 h treatment at 50 uM in L1210 cells; format: functional, Mus musculus
[13] = target: Spermidine/spermine N(1)-acetyltransferase (SAT) (Mus musculus) (UniProt Q6P8J2+P48026); experiment: Effect on Spermidine/spermine N1-acetyl transferase (SSAT) activity in L1210 cells at 10 uM for 48h; format: functional, cell-based
Spermidine/spermine N(1)-acetyltransferase (SAT) (Mus musculus), sequence (P48026 whole entry, looked up): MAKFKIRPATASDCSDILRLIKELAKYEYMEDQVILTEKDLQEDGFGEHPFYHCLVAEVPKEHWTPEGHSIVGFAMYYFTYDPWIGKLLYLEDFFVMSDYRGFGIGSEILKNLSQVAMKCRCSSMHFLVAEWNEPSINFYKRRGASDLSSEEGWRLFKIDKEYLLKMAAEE
Spermidine/spermine N(1)-acetyltransferase (SAT) (Mus musculus), sequence (Q6P8J2 whole entry, looked up): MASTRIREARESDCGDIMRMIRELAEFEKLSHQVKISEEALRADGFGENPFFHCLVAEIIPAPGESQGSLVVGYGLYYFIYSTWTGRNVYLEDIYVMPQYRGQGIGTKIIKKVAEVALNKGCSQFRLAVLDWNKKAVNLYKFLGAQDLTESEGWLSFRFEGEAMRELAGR

L1210 [14] = experiment: Effect on Putrescine (PUT) levels after 48 hr treatment at 500 uM in L1210 cells; format: functional, Mus musculus
L1210 [15] = experiment: Effect on spermine (SPM) levels after 48 hr treatment at 500 uM in L1210 cells; format: functional, Mus musculus
L1210 [16] = experiment: Effect on spermidine (SPD) levels after 48 hr treatment at 500 uM in L1210 cells; format: functional, Mus musculus

`CCNCCCNCCCCNCCCNCC` [BIS(ETHYL)SPERMINE] showed an Activity (L1210 [1]) of 0, a Cellular concentration (L1210 [2]) of 1.78 nmol/10^6 cells and an Activity (L1210 [3]) of 0. It also gave an Activity (L1210 [4]) of 22 and an Activity [5] of 28%.

`CCNCCCNCCC(N)CNCCCNCC` (stereo not drawn) gave an Activity (L1210 [6]) of 7, a Cellular concentration (L1210 [2]) of 3.1 nmol/10^6 cells and an Activity [7] of 16%. The IC50 (L1210 [8]) was 8 µM, the Activity (L1210 [9]) was 32 and the Activity [5] was 58%. The Ki (L1210 [10]) was 33.7 µM, the IC50 (L1210 [11]) was 0.4 µM and the Activity (L1210 [12]) was 26. The Activity [13] was 667%.

With `FC(F)(F)CNCCCNCCCCNCCCNCC(F)(F)F` the Cellular concentration (L1210 [2]) was less than 0.02 nmol/10^6 cells, the Activity (L1210 [14]) was 87 and the Activity [7] was 100%. It also gave an Activity (L1210 [15]) of 116, an Activity (L1210 [16]) of 94 and an Activity [5] of 100%. It also gave an IC50 (L1210 [11]) greater than 100 µM and an Activity [13] of 97%.
